From ChEMBL document CHEMBL2434847, “Design, synthesis, and structure-activity relationships of novel 6,7-disubstituted-4-phenoxyquinoline derivatives as potential antitumor agents” (Eur J Med Chem, 2013)
pIC50: −log10 of the molar value.

Assays:
[1] = system: A549; test: Cytotoxicity against human A549 cells after 72 hrs by MTT assay; assay type: functional, cell-based; details: A549, 72 h
How it was run: (§1)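 Cells grown in MEM with 10% FBS; about 4 × 10³ cells per well, preincubated 24 h at 37 °C in 5% CO₂, then exposed to compound for 72 h. Each line tested three times; IC50 is mean of three determinations.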

[2] = Cytotoxicity against human H460 cells after 72 hrs by MTT assay; details: NCI-H460, 72 h
[3] = Cytotoxicity against human U87MG cells after 72 hrs by MTT assay; assay type: functional, cell-based, U-87MG ATCC; details: U-87 MG; how it was run: as §1
[4] = system: MKN-45; test: Cytotoxicity against human MKN45 cells after 72 hrs by MTT assay; details: MKN-45, 72 h
[5] = system: HT-29; test: Cytotoxicity against human HT-29 cells after 72 hrs by MTT assay; details: HT-29, 72 h

Row | Structure (SMILES) | pIC50 [1] | pIC50 [2] | pIC50 [3] | pIC50 [4] | pIC50 [5]
1 | COc1cc2c(Oc3ccc(NC(=O)c4nccc(-c5ccc(F)cc5F)n4)cc3F)ccnc2cc1OCCCN1CCCCC1 | 6.33 | 6.26 | 6.11 | 5.95 | 6.40
2 | COc1cc2c(Oc3ccc(NC(=O)c4nccc(-c5ccc(C)cc5)n4)cc3F)ccnc2cc1OCCCN1CCN(C)CC1 |  | 6.80 |  | 6.47 | 6.68
3 | COc1cc2c(Oc3ccc(NC(=O)c4nccc(-c5ccc(F)cc5)n4)cc3F)ccnc2cc1OCCCN1CCN(C)CC1 | 6.17 | 7.20 | 6.04 | 7.05 | 7.38
4 | COc1cc2c(Oc3ccc(NC(=O)c4nccc(-c5ccc(F)cc5F)n4)cc3F)ccnc2cc1OCCCN1CCN(C)CC1 | 6.18 | 6.35 | 6.11 | 6.36 | 6.32
5 | COc1cc2c(Oc3ccc(NC(=O)c4nccc(-c5ccccc5)n4)cc3F)ccnc2cc1OCCCN1CCCC1 |  | 5.95 |  | 5.87 | 6.41
6 | COc1cc2c(Oc3ccc(NC(=O)c4nccc(-c5ccc(C)cc5)n4)cc3F)ccnc2cc1OCCCN1CCCC1 |  | 6.36 |  | 6.62 | 6.17
7 | COc1cc2c(Oc3ccc(NC(=O)c4nccc(-c5ccc(F)cc5)n4)cc3F)ccnc2cc1OCCCN1CCCC1 | 6.00 | 6.52 | 5.95 | 6.31 | 6.80
8 | COc1cc2c(Oc3ccc(NC(=O)c4cc(-c5ccc(C(F)(F)F)cc5)ccn4)cc3F)ccnc2cc1OCCCN1CCCC1 |  | 6.60 |  | 6.59 | 6.14
9 | COc1ccc(-c2ccnc(C(=O)Nc3ccc(Oc4ccnc5cc(OCCCN6CCCC6)c(OC)cc45)c(F)c3)c2)cc1 |  | 6.70 |  | 6.82 | 6.46
10 | COc1ccc(-c2ccnc(C(=O)Nc3ccc(Oc4ccnc5cc(OCCCN6CCCC6)c(OC)cc45)c(F)c3)c2)c(OC)c1 |  | 6.28 |  | 6.13 | 6.20
11 | COc1cc2c(Oc3ccc(NC(=O)c4cc(-c5ccccc5)ccn4)cc3F)ccnc2cc1OCCCN1CCCCC1 | 5.74 | 6.92 | 6.10 | 6.57 | 6.57
12 | COc1cc2c(Oc3ccc(NC(=O)c4cc(-c5ccc(C)cc5)ccn4)cc3F)ccnc2cc1OCCCN1CCCCC1 |  | 6.80 |  | 5.78 | 6.47
13 | COc1cc2c(Oc3ccc(NC(=O)c4cc(-c5ccc(F)cc5)ccn4)cc3F)ccnc2cc1OCCCN1CCCCC1 | 5.00 | 6.60 | 4.90 | 5.91 | 5.86
14 | COc1cc2c(Oc3ccc(NC(=O)c4cc(-c5ccccc5F)ccn4)cc3F)ccnc2cc1OCCCN1CCCCC1 |  | 6.89 |  | 6.74 | 6.49
15 | COc1cc2c(Oc3ccc(NC(=O)c4cc(-c5ccc(C(F)(F)F)cc5)ccn4)cc3F)ccnc2cc1OCCCN1CCCCC1 | 5.79 | 6.44 | 5.79 | 6.06 | 6.64
16 | COc1ccc(-c2ccnc(C(=O)Nc3ccc(Oc4ccnc5cc(OCCCN6CCCCC6)c(OC)cc45)c(F)c3)c2)cc1 |  | 6.70 |  | 6.24 | 6.16
17 | COc1cc2c(Oc3ccc(NC(=O)c4nccc(-c5ccccc5)n4)cc3F)ccnc2cc1OCCCN1CCOCC1 | 6.29 | 6.62 | 5.87 | 6.59 | 6.82
18 | COc1cc2c(Oc3ccc(NC(=O)c4nccc(-c5ccc(C)cc5)n4)cc3F)ccnc2cc1OCCCN1CCOCC1 | 5.65 | 6.52 | 5.62 | 6.51 | 6.62
19 | COc1cc2c(Oc3ccc(NC(=O)c4nccc(-c5ccc(F)cc5)n4)cc3F)ccnc2cc1OCCCN1CCOCC1 |  | 6.66 |  | 6.44 | 6.96
20 | COc1cc2c(Oc3ccc(NC(=O)c4nccc(-c5ccc(F)cc5F)n4)cc3F)ccnc2cc1OCCCN1CCOCC1 |  | 5.99 |  | 6.02 | 5.66
21 | COc1cc2c(Oc3ccc(NC(=O)c4nccc(-c5ccccc5)n4)cc3F)ccnc2cc1OCCCN1CCCCC1 |  | 6.48 |  | 5.99 | 6.59
22 | COc1cc2c(Oc3ccc(NC(=O)c4nccc(-c5ccc(C)cc5)n4)cc3F)ccnc2cc1OCCCN1CCCCC1 | 6.05 | 6.64 | 5.94 | 6.24 | 6.21

Row | Structure (SMILES) | pIC50 [1] | pIC50 [2] | pIC50 [3] | pIC50 [4] | pIC50 [5]
23 | COc1cc2c(Oc3ccc(NC(=O)c4nccc(-c5ccc(F)cc5)n4)cc3F)ccnc2cc1OCCCN1CCCCC1 |  | 6.62 |  | 6.03 | 6.92
24 | COc1cc2c(Oc3ccc(NC(=O)c4cc(-c5ccc(C(F)(F)F)cc5)ccn4)cc3F)ccnc2cc1OCCCN1CCN(C)CC1 |  | 6.80 |  | 6.48 | 6.70
25 | COc1ccc(-c2ccnc(C(=O)Nc3ccc(Oc4ccnc5cc(OCCCN6CCN(C)CC6)c(OC)cc45)c(F)c3)c2)cc1 |  | 6.43 |  | 6.60 | 6.41
26 | COc1ccc(-c2ccnc(C(=O)Nc3ccc(Oc4ccnc5cc(OCCCN6CCN(C)CC6)c(OC)cc45)c(F)c3)c2)c(OC)c1 |  | 6.37 |  | 6.48 | 6.38
27 | COc1cc2c(Oc3ccc(NC(=O)c4cc(-c5ccccc5)ccn4)cc3F)ccnc2cc1OCCCN1CCOCC1 | 5.46 | 6.46 | 5.89 | 6.55 | 6.48
28 | COc1cc2c(Oc3ccc(NC(=O)c4cc(-c5ccc(C)cc5)ccn4)cc3F)ccnc2cc1OCCCN1CCOCC1 | 5.46 | 6.24 | 5.17 | 6.36 | 6.54
29 | COc1cc2c(Oc3ccc(NC(=O)c4cc(-c5ccccc5C)ccn4)cc3F)ccnc2cc1OCCCN1CCOCC1 |  | 5.67 |  | 5.94 | 5.98
30 | COc1cc2c(Oc3ccc(NC(=O)c4cc(-c5ccc(F)cc5)ccn4)cc3F)ccnc2cc1OCCCN1CCOCC1 |  | 5.73 |  | 6.06 | 6.00
31 | COc1cc2c(Oc3ccc(NC(=O)c4cc(-c5ccccc5F)ccn4)cc3F)ccnc2cc1OCCCN1CCOCC1 | 5.40 | 6.17 | 5.52 | 5.88 | 6.40
32 | COc1cc2c(Oc3ccc(NC(=O)c4cc(-c5ccc(C(F)(F)F)cc5)ccn4)cc3F)ccnc2cc1OCCCN1CCOCC1 |  | 4.28 |  | 4.10 | 5.29
33 | COc1ccc(-c2ccnc(C(=O)Nc3ccc(Oc4ccnc5cc(OCCCN6CCOCC6)c(OC)cc45)c(F)c3)c2)cc1 |  | 5.51 |  | 5.94 | 5.87
34 | COc1ccc(-c2ccnc(C(=O)Nc3ccc(Oc4ccnc5cc(OCCCN6CCOCC6)c(OC)cc45)c(F)c3)c2)c(OC)c1 |  | 4.90 |  | 5.18 | 5.82
35 | COc1cc2c(Oc3ccc(NC(=O)c4cc(-c5ccccc5)ccn4)cc3F)ccnc2cc1OCCCN1CCCC1 | 5.80 | 6.89 | 6.00 | 6.68 | 6.92
36 | COc1cc2c(Oc3ccc(NC(=O)c4cc(-c5ccc(C)cc5)ccn4)cc3F)ccnc2cc1OCCCN1CCCC1 | 5.97 | 6.80 | 6.25 | 6.36 | 6.46
37 | COc1cc2c(Oc3ccc(NC(=O)c4cc(-c5ccccc5C)ccn4)cc3F)ccnc2cc1OCCCN1CCCC1 |  | 6.38 |  | 6.36 | 5.94
38 | COc1cc2c(Oc3ccc(NC(=O)c4cc(-c5ccc(F)cc5)ccn4)cc3F)ccnc2cc1OCCCN1CCCC1 | 5.74 | 6.43 | 5.75 | 6.46 | 6.37
39 | COc1cc2c(Oc3ccc(NC(=O)c4cc(-c5ccccc5F)ccn4)cc3F)ccnc2cc1OCCCN1CCCC1 | 6.37 | 6.85 | 6.21 | 6.64 | 6.64
40 | COc1cc2c(Oc3ccc(NC(=O)c4cc(-c5ccccc5)ccn4)cc3F)ccnc2cc1OCCCN1CCN(C)CC1 | 6.47 | 7.04 | 6.00 | 6.82 | 7.09
41 | COc1cc2c(Oc3ccc(NC(=O)c4cc(-c5ccccc5C)ccn4)cc3F)ccnc2cc1OCCCN1CCN(C)CC1 | 5.88 | 6.82 | 5.69 | 6.62 | 6.74
42 | COc1cc2c(Oc3ccc(NC(=O)c4cc(-c5ccc(F)cc5)ccn4)cc3F)ccnc2cc1OCCCN1CCN(C)CC1 |  | 6.37 |  | 6.29 | 5.84
43 | COc1cc2c(Oc3ccc(NC(=O)c4cc(-c5ccccc5F)ccn4)cc3F)ccnc2cc1OCCCN1CCN(C)CC1 |  | 6.85 |  | 6.82 | 6.66
